Reference: publication PMC4092037 (American journal of reproductive immunology (New York, N.Y. …, 2013)
Read-outs that look alike come from different tables or passages of the source. Each block holds one molecule with its values, some of them ahead of it. Ends that are not written are not given here.

Key:
WT/HEK293 cells [1] = assay: C-FOS gene expression; assay type: cell-based; conditions: 30 nM, 30 min at 37°C, data not shown
WT/HEK293 cells [2] = assay: Immunocytochemistry of C-FOS, WT/HEK293; assay type: cell-based; conditions: 100 nM, 30 min at 37°C
In short: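 Coverslips coated with 0.1% gelatin. […] Fixed in 4% paraformaldehyde for 30 min and permeabilised with 0.1% Triton X-100 for 10 min. Stained with rabbit anti-C-FOS overnight at 4°C, then Alexa-488 anti-rabbit for 1 h, with DAPI nuclear stain. Imaged by confocal microscopy.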

WT/L1.2 cells = assay: In vitro transwell chemotaxis assay, WT/L1.2; assay type: cell-based; conditions: 0.3, 1, 10, 100 nM, 4 h at 37°C
In short: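 Wild-type L1.2 cells were pretreated overnight with sodium butyrate. […] After 4 h migration at 37°C, cells in the lower chamber were stained with CellTiter Blue and read by fluorescence at 560/580 nm. Run in parallel with the CMKLR1-transfected line.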

human GPR1 = molecular target: T1, human GPR1 (Homo sapiens, UniProt P46091); assay: Radioligand binding assay, huGPR1/HEK293
T1 sequence (P46091 1-355): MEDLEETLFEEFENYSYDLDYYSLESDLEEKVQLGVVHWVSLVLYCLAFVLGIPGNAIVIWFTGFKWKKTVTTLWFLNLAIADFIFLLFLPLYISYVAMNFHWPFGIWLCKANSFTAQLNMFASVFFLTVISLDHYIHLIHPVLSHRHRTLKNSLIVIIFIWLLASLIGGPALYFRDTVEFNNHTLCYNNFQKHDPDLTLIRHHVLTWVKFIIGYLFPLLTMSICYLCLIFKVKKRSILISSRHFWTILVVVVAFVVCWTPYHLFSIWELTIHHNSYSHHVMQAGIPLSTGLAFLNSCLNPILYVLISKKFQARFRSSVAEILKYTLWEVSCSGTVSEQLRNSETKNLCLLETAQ
In short: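 Competition binding on intact huGPR1/HEK293 cells, with neuronostatin as the negative-control peptide. After incubation, cells were pelleted at 1000 × g for 10 min, washed three times, and counted in a γ-spectrophotometer.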

WT/HEK293 cells [3] = assay: cAMP assay, WT/HEK293; assay type: cell-based; conditions: 30 min at 37°C
In short: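 Wild-type HEK293 cells were plated at 5 × 10^5/well, cultured for 24 h and serum-starved for 4 h. Exposed for 30 min at 37°C to test compound, forskolin 10 μM, both together, or medium. Washed with cold PBS and lysed. Lysate cAMP was measured by kit and normalised to total protein (BCA); conditioned medium was also assayed. Mean ± S.E.M.; one-way ANOVA with SNK test.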

WT/HEK293 cells [4] = assay: Internalization assay, wild-type HEK293; assay type: cell-based; conditions: 100 nM, 30 min at 37°C, confocal
In short: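 Cells were grown on 0.1% gelatin-coated coverslips and serum-starved for 4 h at 50–60% confluence. […] Fixed in 4% paraformaldehyde and permeabilised with 0.1% Triton X-100. Stained overnight at 4°C with rat anti-human CMKLR1 mAb, then Alexa-488 anti-rat for 2 h, with DAPI. Examined by confocal microscopy; four independent experiments.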

human CMKLR1 [5] = molecular target: T2, human CMKLR1 (Homo sapiens, UniProt Q99788); assay: Radioligand binding assay, huCMKLR1/HEK293
T2 sequence (Q99788 1-373): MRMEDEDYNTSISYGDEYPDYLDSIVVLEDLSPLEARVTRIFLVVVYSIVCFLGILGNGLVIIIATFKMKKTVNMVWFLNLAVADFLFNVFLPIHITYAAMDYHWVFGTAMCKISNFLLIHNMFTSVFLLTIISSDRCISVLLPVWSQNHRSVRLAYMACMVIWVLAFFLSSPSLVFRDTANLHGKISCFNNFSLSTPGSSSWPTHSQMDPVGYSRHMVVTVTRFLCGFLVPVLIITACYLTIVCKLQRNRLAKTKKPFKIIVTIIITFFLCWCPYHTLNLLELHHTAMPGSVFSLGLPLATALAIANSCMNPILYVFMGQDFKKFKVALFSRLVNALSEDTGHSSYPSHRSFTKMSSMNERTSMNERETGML

primary Leydig cells [6] = assay: Testosterone production, primary Leydig cell culture; assay type: cell-based, Sprague-Dawley rat; conditions: 24 h; for hCG-stimulated testosterone production: hCG 0.01 IU/mL, vs hCG group
In short: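 Leydig cells came from five male rats aged 3–4 months. Decapsulated testes were digested for 15 min at 34°C in DMEM/F12-0.1% BSA with 0.5 mg/mL collagenase IA and 0.25 mg/mL soybean trypsin inhibitor. Filtered, purified on a Percoll gradient, cultured at 34°C, 5% CO2, and purity checked by 3β-HSD staining. Treated for 24 h with test compound ± hCG 0.01 IU/mL. Medium testosterone by 125I RIA; mean ± S.E.M.; ANOVA/SNK.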

human CMKLR1 [7] = molecular target: T2, human CMKLR1; assay: In vitro transwell chemotaxis assay, huCMKLR1/L1.2; assay type: cell-based; conditions: for chemotaxis: 4 h at 37°C, fluorescence 560/580 nm
antral follicles [8] = assay: Progesterone production, antral follicle culture; assay type: cell-based, Sprague-Dawley rat; conditions: hCG 0.01 IU/mL, 6 h, vs hCG group
In short: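 Immature female rats (21–23 days) were primed with PMSG, 30 IU i.p. per rat. Follicles over 900 μm were isolated 48 h later into ice-cold saline and preincubated at 3 per well in DMEM/F12-0.1% BSA at 37°C. Treated for 6 h with test compound, alone or with hCG 0.01 IU/mL. Medium progesterone measured by 125I RIA (sensitivity 0.02 ng/mL). Mean ± S.E.M.; one-way ANOVA with SNK test.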

CCRL2 = conditions: cited from earlier work
CMKLR1 [9] = conditions: cited from earlier work
GPR1 = conditions: cited from earlier work
human granulose cell = conditions: human granulosa cells; cited from earlier work
human CMKLR1 [10] = molecular target: T2, human CMKLR1; assay: cAMP assay, huCMKLR1/HEK293; assay type: cell-based; conditions: forskolin 10 μM, 30 min at 37°C
human CMKLR1 [11] = molecular target: T2, human CMKLR1; assay: Receptor internalization assay, huCMKLR1/HEK293; assay type: cell-based; conditions: 100 nM, 30 min at 37°C, confocal, four independent experiments
CMKLR1 [12] = conditions: cited from earlier work; remark: listed apart in the source
primary Leydig cells [13] = assay: Steroidogenic enzyme gene expression, primary Leydig cells; assay type: cell-based, Sprague-Dawley rat; conditions: beta-actin reference, 24 h
In short: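 Leydig cells from testes of five Sprague-Dawley males (3–4 months): collagenase IA digestion, 15 min at 34°C; 70 μm filtration; Percoll gradient (1.030–1.096 g/mL); culture at 34°C, 5% CO2; purity by 3β-HSD staining.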

antral follicles [14] = assay: Steroidogenic enzyme gene expression, antral follicles; assay type: cell-based, Sprague-Dawley rat; conditions: large antral follicles, beta-actin reference, 6 h

IC50 (human GPR1; read-out: IC50 (displacement of iodochemerin), huGPR1/HEK293 cells, about 1,000,000 per tube, 2 nM iodochemerin, 16 h at 23°C): 0.5 nM
Molecule: huChemerin: Human recombinant chemerin purchased from R&D Systems
C-FOS gene expression (WT/HEK293 cells [1]): No such stimulation
C-FOS protein expression (WT/HEK293 cells [2]): No such stimulation
chemotactic response (WT/L1.2 cells): no chemotactic response
forskolin-stimulated cAMP production (WT/HEK293 cells [3]; 10 nM peptide/protein + 10 μM forskolin cotreatment): no effect
internalization (WT/HEK293 cells [4]): No internalization observed

IC50 (human GPR1): 3.5 nM
IC50 (human CMKLR1 [5]): 1.6 nM
Molecule: VQRAGEDPHSFYFPGQFAFS [huC-20]

chemotaxis (human CMKLR1 [7]; 1 nM): no chemotactic actions
chemotaxis (human CMKLR1 [7]; 10 nM): no chemotactic actions
Molecule: AGEDPHSFYFPGQFA [huC-15]
hCG-stimulated testosterone production (primary Leydig cells [6]; 100 nM): no such kind of suppression

lowest effective dose for chemotaxis (human CMKLR1 [7]; of 0.3, 1, 10, 100 nM tested): 1 nM
Molecule: C-20: 20 amino acid chemerin-derived peptide; used without species prefix for huC-20 or mC-20 (VQRAGEDPHSFYFPGQFAFS)
hCG-stimulated testosterone production (primary Leydig cells [6]; 1 nM): not effective
hCG-stimulated testosterone production (primary Leydig cells [6]; 10 nM): not effective
hCG-stimulated progesterone production (antral follicles [8]; 1 nM): not effective
hCG-stimulated progesterone production (antral follicles [8]; 10 nM): not effective

IC50 (human GPR1): 5 nM
IC50 (human CMKLR1 [5]): 2.5 nM
Molecule: IAQAGEDPHGYFLPGQFAFS [mC-20]

Molecule: chemerin: The active protein of 137 amino acids in human was named chemerin
internalization and chemotaxis (CCRL2): stimulates neither internalization nor chemotaxis
leukocyte chemotaxis (CMKLR1 [9]): promotes leukocyte chemotaxis
receptor internalization (CMKLR1 [9]): triggers receptor internalization
receptor internalization (GPR1): stimulates receptor internalization
IGF-1-induced progesterone and estradiol secretion (human granulose cell): inhibited

increase in cAMP production (human CMKLR1 [10]): more than 50 fold
Molecule: C=C[C@@]1(C)CC(=O)[C@]2(O)[C@@]3(C)[C@@H](O)CCC(C)(C)[C@@H]3[C@H](O)[C@H](OC(C)=O)[C@@]2(C)O1 [forskolin, reference compound]
increase in cAMP production (WT/HEK293 cells [3]; forskolin 10 μM): more than 50 fold

CMKLR1 internalization (human CMKLR1 [11]): negative control
chemotaxis (human CMKLR1 [7]; 1 nM): no chemotactic actions
chemotaxis (human CMKLR1 [7]; 10 nM): no chemotactic actions
Molecule: LRQFLQKSLAAAT [NTS]

B1: prochemerin: secreted as an inactive precursor, which is 143 amino acids long in human (protein, UniProt Q99969 21-163, looked up)
pro-form: ELTEAQRRGLQVALEEFHKHPPVQWAFQETSVESAVDTPFPAGIFVRLEFKLQQTSCRKRDWKKPECKVRPNGRKRKCLACIKLGSEDKVLGRLVHCPIETQVLREAEEHQETQCLRVQRAGEDPHSFYFPGQFAFSKALPRS
modifications: pro-form
affinity for CMKLR1 (CMKLR1 [12]): very low affinity

17β-HSD gene expression (antral follicles [14]): not affected
StAR gene expression (antral follicles [14]): not affected
p450scc gene expression (antral follicles [14]): not affected
3β-HSD gene expression (antral follicles [14]; with hCG): suppression of 3β-HSD gene expression
B2: mChemerin: mouse recombinant chemerin purchased from R&D Systems (protein, UniProt Q9DD06 21-156, looked up)
Retinoic acid receptor …: EPELSETQRRSLQVALEEFHKHPPVQLAFQEIGVDRAEEVLFSAGTFVRLEFKLQQTNCPKKDWKKPECTIKPNGRRRKCLACIKMDPKGKILGRIVHCPILKQGPQDPQELQCIKIAQAGEDPHGYFLPGQFAFS
hCG-stimulated testosterone production (primary Leydig cells [6]; 1 nM): suppressed
hCG-stimulated testosterone production (primary Leydig cells [6]; 10 nM): suppressed
hCG-stimulated testosterone production (primary Leydig cells [6]; 100 nM): suppressed
basal testosterone production (primary Leydig cells [6]; no hCG, 1, 10, 100 nM): No effect was observed
17β-HSD gene expression (primary Leydig cells [13]): not affected
StAR gene expression (primary Leydig cells [13]): not affected
p450scc gene expression (primary Leydig cells [13]): not affected
3β-HSD gene expression (primary Leydig cells [13]; with hCG): suppression of 3β-HSD gene expression
hCG-stimulated progesterone production (antral follicles [8]; 10 nM): effective
hCG-stimulated progesterone production (antral follicles [8]; 100 nM): effective
